Molecules are shown by their SMILES. Calls of active or inactive are those of the source. The calls are words filed in the database; no cut-off is given here.

The values below come from ChEMBL document CHEMBL4680065, “Pharmacophore-based screening of diamidine small molecule inhibitors for protein arginine methyltransferases” (RSC Med Chem, 2021).

For test [1], the target named is T1, Protein arginine N-methyltransferase 1 (Homo sapiens, UniProt Q99873). In words: Inhibition of recombinant human His-tagged PRMT1 expressed in Escherichia coli BL21 (DE3) using biotin-labeled histone H4-20 as substrate incubated for 8 mins in presence of [3H]-SAM cofactor by scintillation proximity assay. On the technique in general: SPA uses beads or plates that emit light when radiolabelled molecules are held near them.
Target sequence in this assay (Q99873 whole entry): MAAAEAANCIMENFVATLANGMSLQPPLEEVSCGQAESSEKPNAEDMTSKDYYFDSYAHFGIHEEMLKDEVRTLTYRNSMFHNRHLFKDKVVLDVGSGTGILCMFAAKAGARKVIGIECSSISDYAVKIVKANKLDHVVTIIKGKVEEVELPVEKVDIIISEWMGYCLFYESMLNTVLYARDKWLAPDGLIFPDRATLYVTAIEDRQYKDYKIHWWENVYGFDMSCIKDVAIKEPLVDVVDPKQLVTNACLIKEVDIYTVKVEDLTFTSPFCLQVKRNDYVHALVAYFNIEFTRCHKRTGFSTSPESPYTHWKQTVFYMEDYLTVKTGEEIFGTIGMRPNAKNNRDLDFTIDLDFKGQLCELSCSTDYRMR

Test [2] concerns the target Protein arginine N-methyltransferase 3 (Homo sapiens, UniProt O60678). Put plainly: Inhibition of recombinant human His-tagged PRMT3 expressed in Escherichia coli BL21 (DE3) using biotin-labeled SMD1 as substrate incubated for 10 mins in presence of [3H]-SAM cofactor by scintillation proximity assay. The essentials: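 The inhibitor was serially diluted and added to the enzyme, [3H]-SAM and substrate mixture, and methylated substrate was quantified by scintillation proximity assay. Reactions were held at initial rate, with yield under 10% and substrate near Km. PRMT3, PRMT8 and G9a were His-tagged human proteins, and PRMT7 was GST-tagged, all expressed in E. coli and affinity-purified.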

The target of test [3] is PRMT5/MEP50 complex (Homo sapiens) (UniProt O14744+Q9BQA1). Put plainly: Inhibition of PRMT5/MEP50 (unknown origin) assessed as residual activity at 10 uM using biotin-labeled histone H4-20 peptide as substrate incubated for 8 mins in presence of [3H]-SAM cofactor by scintillation proximity assay relative to control. Format: protein-complex assay. The procedure, abridged: (§1)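 Single-point profiling used 10 μM inhibitor added to the enzyme, [3H]-SAM and substrate mixture. Methylated substrate was quantified by scintillation proximity assay. Reactions were held at initial rate, with yield under 10% and substrate near Km. Enzyme, [3H]-SAM and substrate final levels are given in the supplement.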

The target of test [4] is Protein arginine N-methyltransferase 6 (Homo sapiens, UniProt Q96LA8). Put plainly: Inhibition of PRMT6 (unknown origin) assessed as residual activity at 10 uM using biotin-labeled SMD1 as substrate incubated for 30 mins in presence of [3H]-SAM cofactor by scintillation proximity assay relative to control. The essentials: as §1
Chain of Protein arginine N-methyltransferase 6 (Q96LA8 whole entry, looked up): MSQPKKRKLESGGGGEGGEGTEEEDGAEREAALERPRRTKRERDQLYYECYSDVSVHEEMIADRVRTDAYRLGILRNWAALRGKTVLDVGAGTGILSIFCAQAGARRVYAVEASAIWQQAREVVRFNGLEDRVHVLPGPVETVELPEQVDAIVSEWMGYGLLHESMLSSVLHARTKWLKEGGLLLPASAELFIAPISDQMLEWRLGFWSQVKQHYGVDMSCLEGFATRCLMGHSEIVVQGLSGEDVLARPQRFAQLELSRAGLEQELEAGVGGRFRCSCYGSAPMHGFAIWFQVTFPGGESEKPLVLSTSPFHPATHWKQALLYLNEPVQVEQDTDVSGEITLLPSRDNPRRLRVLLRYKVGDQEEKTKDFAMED
Test [5] addresses T2, Protein arginine N-methyltransferase 7 (Homo sapiens) (UniProt Q9NVM4).
T2 sequence (whole entry): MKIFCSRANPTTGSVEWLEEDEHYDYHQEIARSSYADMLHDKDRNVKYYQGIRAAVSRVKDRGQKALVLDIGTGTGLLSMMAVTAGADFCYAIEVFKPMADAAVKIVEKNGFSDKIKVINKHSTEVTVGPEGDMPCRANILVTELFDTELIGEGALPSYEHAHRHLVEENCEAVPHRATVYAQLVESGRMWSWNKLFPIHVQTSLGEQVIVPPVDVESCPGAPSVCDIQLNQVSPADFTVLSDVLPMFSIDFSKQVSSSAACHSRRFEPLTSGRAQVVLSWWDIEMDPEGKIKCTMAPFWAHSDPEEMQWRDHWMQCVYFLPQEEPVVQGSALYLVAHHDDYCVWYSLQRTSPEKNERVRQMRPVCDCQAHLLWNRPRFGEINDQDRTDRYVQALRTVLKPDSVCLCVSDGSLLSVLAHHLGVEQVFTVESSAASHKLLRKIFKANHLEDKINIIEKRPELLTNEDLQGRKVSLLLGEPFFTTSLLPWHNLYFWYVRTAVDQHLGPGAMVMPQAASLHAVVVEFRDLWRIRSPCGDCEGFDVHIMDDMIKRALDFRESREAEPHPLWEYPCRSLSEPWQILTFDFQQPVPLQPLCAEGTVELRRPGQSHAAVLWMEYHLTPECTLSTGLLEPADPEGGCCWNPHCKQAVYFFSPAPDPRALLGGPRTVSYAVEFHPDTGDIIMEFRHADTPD
In words: Inhibition of recombinant GST-tagged PRMT7 (unknown origin) expressed in Escherichia coli assessed as residual activity at 10 uM using biotin-labeled SMD1 as substrate incubated for 120 mins in presence of [3H]-SAM cofactor by scintillation proximity assay relative to control. The procedure, abridged:
as §1

For test [6], the target named is T1, Protein arginine N-methyltransferase 1. In words: Non-competitive inhibition of recombinant His-tagged PRMT1 (unknown origin) expressed in Escherichia coli BL21 (DE3) using varying levels of biotin-labeled histone H4-20 as substrate. The procedure, abridged:
(§2)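 His-tagged human PRMT1 was expressed in E. coli BL21(DE3) and Ni-affinity purified. IC50 was measured by SPA at varied SAM or biotinylated H4 peptide (0.3125–4.5 μM), with the other component fixed near its Km (0.5 μM); n = 2.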
Target sequence in this assay (Q99873 whole entry, looked up): as the sequence (Q99873 whole entry) above

Test [7] has the same target. Put plainly: Non-competitive inhibition of recombinant His-tagged PRMT1 (unknown origin) expressed in Escherichia coli BL21 (DE3) using varying levels of [3H]-SAM as cofactor. The essentials:
as §2
Target sequence in this assay (Q99873 whole entry, looked up): as the sequence (Q99873 whole entry) above

Test [8] has the same target. Put plainly: Inhibition of PRMT1 in human MEG-01 cells assessed as reduction in RBM15 total asymmetric arginine methylation level at 100 to 200 nM measured after 24 hrs by immunoblotting analysis. Conditions: dose 100-200 nM. The test is classed as cell-based. The procedure, abridged: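 MEG01 cells were cultured for 24 h with the inhibitor (100 nM, 200 nM) or with DMSO control. Cell extracts were resolved by SDS-PAGE and immunoblotted with anti-methyl-RBM15 antibody and the pan-asymmetric methylation antibody α-Asym24. Equal loading was checked by Ponceau S staining.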
Target sequence in this assay (Q99873 whole entry, looked up): as the sequence (Q99873 whole entry) above
(In general: A western blot detects proteins with antibodies after separation by electrophoresis.)

Chain of Protein arginine N-methyltransferase 3 (O60678 whole entry): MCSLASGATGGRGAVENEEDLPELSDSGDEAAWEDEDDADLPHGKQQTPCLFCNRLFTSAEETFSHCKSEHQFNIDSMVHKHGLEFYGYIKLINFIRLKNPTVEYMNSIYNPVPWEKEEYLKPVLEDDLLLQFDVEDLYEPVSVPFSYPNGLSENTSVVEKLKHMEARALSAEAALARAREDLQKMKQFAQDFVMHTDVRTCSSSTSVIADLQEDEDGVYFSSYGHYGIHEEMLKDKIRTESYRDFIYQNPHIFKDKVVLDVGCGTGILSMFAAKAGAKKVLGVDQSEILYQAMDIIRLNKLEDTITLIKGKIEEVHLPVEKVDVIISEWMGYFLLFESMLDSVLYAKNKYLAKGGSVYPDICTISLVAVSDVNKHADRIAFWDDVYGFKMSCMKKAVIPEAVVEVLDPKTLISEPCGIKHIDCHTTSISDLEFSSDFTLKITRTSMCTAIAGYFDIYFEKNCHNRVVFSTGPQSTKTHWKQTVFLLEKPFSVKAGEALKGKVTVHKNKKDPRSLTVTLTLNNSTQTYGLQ

For orientation: IC50 means the midpoint of a concentration-inhibition curve. With `N=C(N)c1ccc(Nc2ccc(-c3cc4ccc(C(=N)N)cc4[nH]3)cc2)cc1`, the IC50 in test [1] turned out to be 2600 nM; in test [2] it was 3400 nM. Further, the Activity in test [3] came to 35.1%; in test [4], 22.9%; in test [5], 32.1%. In addition, the inhibition entry in test [6], in test [7] and in test [8] was “Active” throughout.
